High-throughput results: PubChem BioAssay, several laboratories
PHOSPHO1 inh = PubChem AID 1565. Phosphoethanolamine/phosphocholine phosphatase (Homo sapiens), Q8TCT1. recombinant PHOSPHO1, absorbance phosphatase assay. inhibition, % at 13.3 µM. 290,000 compounds, 1.1% hits; in the data active = inhibition above about 60%
Target sequence (Q8TCT1 whole entry, looked up): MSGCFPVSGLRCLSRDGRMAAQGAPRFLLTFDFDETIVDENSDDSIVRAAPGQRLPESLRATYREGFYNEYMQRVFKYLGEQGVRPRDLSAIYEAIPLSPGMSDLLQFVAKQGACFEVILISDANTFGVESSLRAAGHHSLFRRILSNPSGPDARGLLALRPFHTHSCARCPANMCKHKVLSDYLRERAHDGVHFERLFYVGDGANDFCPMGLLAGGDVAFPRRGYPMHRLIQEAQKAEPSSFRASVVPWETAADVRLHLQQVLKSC
core dimer inh = inhibitors of HCV core protein dimerization, primary screen, biochemical, TR-FRET, high-throughput; TR-FRET GST/Flag-core106 dimerization, 1536-well; inhibition, % at 5 µM; 300,000 compounds, 0.33% hits; AID 1899, 2009;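 active = inhibition above the mean of all tested compounds plus 3 SD, set per screening campaign, cut at about 45% in these data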
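Assay system: GST-tagged and Flag-tagged HCV core protein residues 1-106 / Times: compound-protein-antibody incubation 4 h at 22.5 °C / Signal: time-resolved FRET, ex 340 nm, em 617 and 671 nm / Evaluation: % inhibition based on acceptor/donor emission ratio / Benchmarks: wells lacking GST-core106 and wells with excess unlabelled core106 / Repeats: singlicate, one well per compound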
ALR H2O2 inh = inhibitors of human ALR sulfhydryl oxidase, primary screen, biochemical, H2O2 detection, HRP-luminol luminescence, single point; inhibition, % (concentration not given with the values); AID 485317, 2010; FAD-linked sulfhydryl oxidase ALR (Homo sapiens), P55789; purified ALR, DTT oxidation; 290,000 compounds, 3.8% hits;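 active = mean replicate inhibition above about 79%, with every replicate also reaching it, limit read from the data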
Target sequence (P55789 whole entry, looked up): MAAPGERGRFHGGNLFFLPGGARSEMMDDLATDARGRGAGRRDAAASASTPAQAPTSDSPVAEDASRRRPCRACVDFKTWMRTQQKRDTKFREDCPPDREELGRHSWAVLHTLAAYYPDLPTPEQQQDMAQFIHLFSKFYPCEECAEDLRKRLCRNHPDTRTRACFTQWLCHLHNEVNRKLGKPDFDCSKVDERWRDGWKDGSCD
AI-2 QS mod = Vibrio harveyi AI-2 quorum sensing modulators, primary screen, JMH597 strain, luminescence/OD600 ratio; Vibrio harveyi JMH597 AI-2 luminescence/OD600 ratio, 9 h; stronger effect = lower value; strain lacks LuxN and CqsS sensors; 0 = neutral-control median; activity change, % at 7.5 µM; 300,000 compounds, 0.4% hits; AID 2094, 2009; in the data active = activity change below about -75%, passing the limit was not always enough;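 also: luminescence divided by OD600 gain over 9 h not by final OD600 alone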
HSF1 activator = HSF-1 activators, primary screen, NIH3T3-HGL cells, MG132 stress, luminescence, single point | 300,000 compounds, 1.7% hits | activation, % at 9 µM | NIH3T3-HGL HSF-1 luciferase reporter, 8 h; 100% = twice DMSO control signal;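 active = mean replicate activation of at least 50% with a set share of replicates each reaching 50%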
HSF1 inhib = HSF1 inhibitors in luciferase reporter cells, primary screen, cell-based, NIH3T3, luminescence; NIH3T3-HGL HSE-luciferase, MG132-induced, luminescence 8 h; stronger effect = lower value; activity change, negative = inhibition, % at 7.5 µM (by protocol); 300,000 compounds, 0.77% hits; AID 2098, 2009;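 active = more than half of replicate wells show activity change below -50%, luminescence cut by over half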;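 also: luciferase reports HSF-1 transcriptional activity via heat shock element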
Hits are given with their value; - = inactive; ? = inconclusive; . = not tested or not shown. A selection: hits, their analogues and other compounds. The true share with any hit is near 6.8%.

SMILES	PHOSPHO1 inh	core dimer inh	ALR H2O2 inh	AI-2 QS mod	HSF1 activator	HSF1 inhib
O=C(CCCN1CCOCC1)c1ccc2c(c1)OCCO2	-	-	-	-	-	-
CCOc1ccccc1N(CC(=O)NC1CCCCC1)S(=O)(=O)c1ccc(C)cc1	-	-	-	-	-	-
COC(=O)c1ccc(CSC(=N)N)o1	-	-	.	-	-	-
CCN(CC)c1ccc(CNc2ccc3c(c2)ncn3C(C)(C)C)cc1	-	-	99	-	-	-
O=C(COC(=O)c1cccnc1Cl)NC(=O)c1ccc(OC(F)F)cc1	.	.	-	.	.	.
Cc1ccc(C(=O)c2nccn2C)cc1C	-	-	-	-	-	-
COc1ccc(S(=O)(=O)Cc2ccc(C(=O)NCCCN(C)c3ccccc3)o2)cc1	-	-	99	-	60	-
CCCCNC(=O)CS(=O)Cc1nc(-c2cccs2)oc1C (stereo unspecified)	-	-	98	-	-	-
CCOC(=O)/C(=N\Nc1ccccc1Cl)N1CCN(c2ccccc2OC)CC1	-	-	-	-	-	-
C#CCOc1c(Br)cc(/C=C2/C(=O)ON=C2C)cc1OCC	-	-	.	-	-	-
Cc1ccc(NC(=S)N=Nc2c(O)n(C)c3ccc(S(=O)(=O)N4CCOCC4)cc23)cc1	-	.	.	-	58	-
CCOC(=O)C1=C(O)/C(=C/c2cccc(OC)c2O)N=C1C	-	-	78	-	-	-
COc1ccccc1N=c1sc2ccccc2n1C	-	-	-	-	-	-
O=C(COc1ccccc1CNCc1ccccc1)Nc1ccccc1	-	-	-	-	-	-
CCCc1c(O)nc(SC2CC(=O)N(c3cc(OC)ccc3OC)C2=O)[nH]c1=O (stereo unspecified)	-	-	-	-	-	-
CC1CCN(CCCNC(=O)c2ccc3c(=O)n(Cc4ccc(Cl)cc4)c(=S)[nH]c3c2)CC1	-	-	-	-	78.9	-
CC(C)C1N=C(c2ccc3c(c2)OCO3)CC(c2ccccc2O)N1 (stereo unspecified)	-	-	-	-	75	-
COC(=O)C1=C(N)Oc2cc(C)[nH]c(=O)c2C1c1ccccc1OC (stereo unspecified)	-	-	-	-	-	-
O=c1c2ccccc2nc2c3ccccc3c(NCc3ccco3)nn12	-	-	90.8	-	-	-
CN1CCN(C(=O)/C(=C/c2cccnc2)NC(=O)c2cccc(Br)c2)CC1	-	-	.	-	72	-
COc1ccc(C2(C(=O)NCc3ccccc3Cl)CCOCC2)cc1OC	-	-	.	-	-	-
O=C(O)CCSc1nc2ccccc2s1	-	-	99	-	-	-63
COc1cc(=O)[nH]c(SCC(=O)Nc2nc3c(s2)CCCC3)n1	-	-	.	-	-	-86
Cn1nnc2c[n+](CC(=O)c3ccc(Cl)cc3)cc(Br)c21	-	-	91	-	-	-
CCOC(=O)c1ccoc1CSCc1ccc(C(=O)OC)o1	-	-	99	-	-	-
SMILES	PHOSPHO1 inh	core dimer inh	ALR H2O2 inh	AI-2 QS mod	HSF1 activator	HSF1 inhib
CCN(CCCNC(=O)CCc1nc(-c2ccc(C)cc2)no1)c1cccc(C)c1	-	-	-	-	59.1	-
CCCCC(=O)NNC(=S)NC(=O)c1cccc([N+](=O)[O-])c1	94	-	98	-	-	-
CSc1nc(O)c(C(c2ccc(O)cc2)c2c(O)nc(SC)[nH]c2=O)c(=O)[nH]1	-	-	84	.	-	-
Cc1ccc(C(=O)C2=C(O)C(=O)N(c3ncccn3)C2c2ccccc2F)o1 (stereo unspecified)	-	-	.	-	-	-
Cc1cc(NC(=O)c2ccc(NC(=O)C(C)Oc3ccccc3)cc2)no1 (stereo unspecified)	-	-	-	-	-	-
O=S(=O)(Nc1cccc2ccccc12)c1cccc2nonc12	-	-	-	-	?	-
O=c1cc(NCCO)c2ccccc2o1	-	-	-	-	-	-
CCCOc1ccc(C(=O)NNC(=S)NC(=O)c2ccccc2)cc1	-	-	-	-213	-	-
Cc1cc(=O)[nH]c(SCC(=O)Nc2nc3ccccc3s2)n1	-	-	99	-	-	-
Cc1cccc(C(=O)c2c(N)sc3c2CCCC3)c1	-	49	-	-	-	-
CC(C)(CO)NCc1c(OCc2ccc(Cl)cc2)ccc2ccccc12	-	-	-	-	-	-
O=C(NCC(c1ccco1)N1CCN(c2ccc(F)cc2)CC1)c1ccco1 (stereo unspecified)	.	-	-	-	-	-
CCOC(=O)c1ccccc1N/C=C1\CCCC1=O	94	-	-	-	-	-
CS(=O)(=O)c1nc(S(=O)(=O)c2ccc(Cl)cc2)c(N2CCC(O)CC2)s1	-	-	-	-	-	-
C[C@@H]1CC[C@@]2(O[C@@H](CCO)C[C@H](O)[C@H]2O)O1	.	-	-	-	-	-
CCn1c(-c2cc(-c3ccccc3)sc2N)n[nH]c1=S	77	-	99	-	64	-
CSCCC(NS(=O)(=O)c1cccc(C(F)(F)F)c1)C(=O)N(C)CCOc1ccc(Cl)cc1 (stereo unspecified)	.	-	-	-	65	-
CCN(CC)S(=O)(=O)c1cccc(NC(=O)c2ccc(C#N)cc2)c1	-	-	-	-	-	-
C=CCn1c(-c2cccc([N+](=O)[O-])c2)n[nH]c1=S	-	-	96.2	-	-	-
CCOC(=O)C1CCN(C(c2cc3c(C)ccc(C)c3[nH]c2=O)c2nnnn2C2CCCCC2)CC1 (stereo unspecified)	74	-	-	-	-	-
CCCCOC(=O)NS(=O)(=O)c1sc(CC(C)C)cc1-c1ccc(Cn2c(CC)nc3c(C)cc(C)nc32)cc1	.	-	.	.	.	.
CC(=O)Nc1cccc(C(=O)/C=C/c2ccc(C)cc2)c1	-	-	-	-	-	-
CC(=O)c1nn(-c2cccc(Br)c2)cc1C(=O)c1ccc(Cl)cc1	-	-	.	-	84	-
CC(C)(O)C#Cc1ccc(CN2CCN(CCc3ccccc3)C(CCO)C2)s1 (stereo unspecified)	-	-	-	-	-	-
O=C(O)c1ccc(CN2C(=O)CSC2=S)cc1	71.1	-	-	-	-	-
C=CC(=O)Nc1cccc(Oc2cc(Cl)nc3[nH]ccc23)c1	.	.	-	.	.	.
CCOC(=O)N1CCC(N2Cc3cccc(C(=O)NC(C)c4ccc5c(c4)OCCO5)c3C2=O)CC1 (stereo unspecified)	-	-	-	-	-	-
O=C(CN1C(=O)CNC1=O)Nc1cc(Cl)cc(Cl)c1	.	.	-	.	.	.
Cc1nc(-c2ccc(O)c(O)c2)cs1	-	-	99.5	-	-	-
